# Laboratory results published in PubChem BioAssay AID623956 (The Scripps Research Institute Molecular Screening Center, 2012).
# Activity calls are given as the source filed them.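 The calls were made as follows: active = at least 4-fold drop in recombinant frequency versus the solvent-only control; inactive = the rest.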
# Tested on: E. coli recBCD-deleted + H. pylori AddAB/RecA, Hfr recombinant frequency
# Test: Hfr recombinant frequency reduction – colony formation, p(addAB), p(recA), 20 µM, counter-screen for AddAB inhibitor project, late-stage follow-up (AID 623956)
# Details: at 20 µM; stronger effect = higher value
# Procedure, shortened: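 Assay system: recBCD-deleted E. coli recipient carrying H. pylori addAB and recA plasmids; Compound dosing: single 20 µM compound dose, DMSO vehicle; Schedule: compound exposure 1.5 h total, including 30 min mating; Technique: colony counts on selective and non-selective plates; Read-out basis: viability-corrected recombinant frequency drop relative to DMSO.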
row,SMILES,fold reduction
1,Cc1ccc2nc(/C(C#N)=C\c3ccc([N+](=O)[O-])o3)[nH]c2c1,1 (inactive)
2,O=C(Nc1ncccn1)c1ccc([N+](=O)[O-])o1,0.9 (inactive)
3,NC(=O)c1ccsc1NC(=O)COC(=O)c1ccc([N+](=O)[O-])o1,1.1 (inactive)
4,CCn1cc(C(=O)O)c(=O)c2cnc(N3CCN(C(=S)Nc4ccccc4C(F)(F)F)CC3)nc21,5
5,C=CCn1c(Sc2ncc([N+](=O)[O-])s2)n[nH]c1=O,1.1 (inactive)
6,O=C(NCc1cccnc1)c1ccc([N+](=O)[O-])o1,0.8 (inactive)
7,Cc1cccnc1NC(=O)c1ccc([N+](=O)[O-])o1,0.8 (inactive)
8,O=C(Nc1ccc(N2CCOCC2)cc1)c1ccc([N+](=O)[O-])o1,0.8 (inactive)
9,O=C(Nc1cccc(NC(=O)c2ccccc2Cl)c1)c1ccc([N+](=O)[O-])o1,0.8 (inactive)
10,O=C(OCC(=O)c1cccs1)c1ccc([N+](=O)[O-])o1,0.9 (inactive)
11,CC(=O)Nc1ccc2nc(NC(=O)c3ccc([N+](=O)[O-])o3)sc2c1,1.1 (inactive)
